# This is a sample that favours compounds with a hit; in the whole collection about 1.8% have one here.
# Jurkat NFkB inh: inhibitors of induced NF-kB luciferase reporter, primary screen, TCR NF-kB activation inhibitor project, cell-based, luminescence, uHTS. Jurkat, PMA/ionomycin-induced NF-kB luciferase reporter. inhibition, % at 4 µM. 0.53% of 330,000 active. AID 435003, 2010; in the data active = inhibition above about 50%
# CRFBP-R2 block: antagonists of CRF-BP/CRF-R2 complex, primary screen, cell-based, HEK293, calcium dye fluorescence, uHTS; CRF-induced calcium fluorescence; inhibition, % at 11.8 µM; 0.59% of 350,000 active; AID 588475, 2011;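 active = inhibition of the ligand-induced calcium signal above about 50% at the single tested concentration, limit read from the data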
# UPR CHOP act: activators of apoptotic CHOP UPR arm, primary screen, cell-based, CHO-CHOP luciferase reporter, luminescence, uHTS | UPR activation; percent of tunicamycin response over DMSO baseline | activation, % at 10 µM | 0.34% of 330,000 active;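 active = at 10 µM dose, activation of 40% or more, normalized to positive control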;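 note: 100% = tunicamycin at 10 µg/mL and 0% = DMSO alone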
#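 System: CHO CHOP reporter cells. Amount: 500 cells per well. Buffer or medium: F12 medium, 10% FBS. Compound dosing: one dose, 10 µM in 0.5% DMSO. Incubation: 6 h compound exposure at 37 °C after overnight seeding. Technique: Steady-Glo luciferase luminescence. Benchmarks: tunicamycin and DMSO controls.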
# 697 NFkB inh: inhibitors of PMA/ionomycin-induced NF-kB reporter, 697 cells, primary screen, B-cell NF-kB inhibitor project, cell-based, luminescence, uHTS. 697 B-cell NF-kB luciferase reporter, 16 h. inhibition, % at 4 µM. 0.33% of 330,000 active. AID 435022, 2010; in the data active = inhibition above about 35%
# XBP1 UPR activ: activators of adaptive XBP1 UPR arm, primary screen, cell-based, CHO-XBP1 luciferase reporter, luminescence, uHTS; IRE1-XBP1 UPR activation; percent of tunicamycin response, DMSO as zero; activation, % at 20 µM; 0.33% of 330,000 active; AID 463104, 2010;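 active = versus positive control, 20 µM dose yields 30% or more activation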;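 note: 100% = tunicamycin at 10 µg/mL and 0% = DMSO only wells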
#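 Material: CHO-XBP1 cells stably carrying IRE1-XBP1-driven luciferase reporter / Amount: 1000 cells per well / Compound: 20 µM, 1% DMSO / Times: 6 h treatment, 37 °C / Detection: luciferase luminescence / Measure: % activation of reporter signal versus tunicamycin and DMSO controls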
# Jurkat NFkB conf: PMA/ionomycin-induced NF-kB reporter inhibitors, Jurkat retest, confirmation, T-cell NF-kB inhibitor project, cell-based, luminescence, single concentration; shares compounds with Jurkat NFkB inh; Jurkat NF-kB luciferase, 16 h; inhibition, % at 4 µM; 27% of 2,700 active;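 active = inhibition reaching about 45% at 4 µM in either replicate, limit read from the data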;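 note: plate controls were PMA/ionomycin stimulated DMSO wells for no effect and unstimulated DMSO wells for full effect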
# 697 NFkB conf: PMA/ionomycin-induced NF-kB reporter inhibitors, 697 retest, confirmation, B-cell NF-kB inhibitor project, cell-based, luminescence, single concentration; inhibition, % at 4 µM; shares compounds with 697 NFkB inh; 35% of 2,000 active; 697 B-cell NF-kB luciferase, 16 h; AID 449746, 2010; in the data active = inhibition mostly above about 28%, no sharp cut-off; inactive = mostly below about 22%
# UPR CHOP confirm: activators of apoptotic CHOP UPR arm, confirmation, cell-based, CHO-CHOP luciferase reporter, single concentration | shares compounds with UPR CHOP act | CHO-CHOP cells, CHOP-luciferase reporter luminescence; percent of tunicamycin response, DMSO as zero | activation, % at 10 µM | 64% of 1,000 active | AID 463112, 2010; in the data active = activation above about 33%;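 note: 0% = DMSO wells and 100% = tunicamycin 10 µg/mL wells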
# The depositor's hits bear a star; i = inactive; . = not tested or not shown.
SMILES,Jurkat NFkB inh,CRFBP-R2 block,UPR CHOP act,697 NFkB inh,XBP1 UPR activ,Jurkat NFkB conf,others
COc1ccc2nc(NC(=O)Nc3ccccc3OC)sc2c1,-78.0,-12.0,5.2,-295.6,7.5,.,697 NFkB conf=-365.5
O[C@@H]1[C@@H](O)C=C2CCN3Cc4cc5c(cc4[C@H]1C23)OCO5 (some centres undefined),96.4*,-14.3,-3.0,-289.3,0.2,89.3*,697 NFkB conf=-229.2
C/C(=N/N=C/c1ccc(N(C)C)cc1)c1ccccc1,-163.4,18.6,-6.6,-273.8,-7.4,0.6,697 NFkB conf=-48.5
O=C(N/N=C/c1ccccn1)c1ccc(Cl)c(Cl)c1,69.9*,.,207.9*,2.9,0.6,-1.8,UPR CHOP confirm=233.0*
Cn1ccc(C(=O)N/N=C/c2ccncc2)n1,-3.4,-4.0,0.9,5.3,-6.6,.,
Nc1nnnn1/N=C/C(Br)=C/c1ccccc1,57.5*,-10.2,109.2*,-60.9,-3.4,16.2,UPR CHOP confirm=64.4*
CC1=NN(c2ccccc2)C(=O)/C1=C\c1cn(CCC#N)nc1-c1ccc(Cl)cc1,7.1,-27.0,0.7,-5.1,13.2,.,
COc1ccc(/C=C/c2cc(-c3ccc(C)cc3)o[n+]2C)cc1,60.7*,-26.6,1.0,92.8*,0.3,51.5*,697 NFkB conf=41.2*
Cc1ccc(N/C=C/C(=O)c2cccs2)cc1,-157.9,-2.5,-7.3,-260.8,-13.7,8.8,697 NFkB conf=-132.8
CC(C)(C)C(=O)Nc1sc(-c2ccccc2)cc1C(=O)O,-19.7,15.8,4.4,i,1.6,.,697 NFkB conf=i
C/C(=N\NC(=O)c1ccc(Cl)cc1)c1ccccn1,98.0*,1.5,407.0*,-123.0,2.4,-0.9,UPR CHOP confirm=403.2*
O=S(=O)(c1ccc(Cl)cc1)N1CCN(Cc2ccc(O)c3ncccc23)CC1,9.7,-12.3,-1.1,-4.3,6.1,.,
CC1(C)Cc2c(sc(NC(=O)COc3cccc4ccccc34)c2C#N)C(C)(C)N1,87.4*,7.8,54.0*,-16.7,25.1,62.4*,UPR CHOP confirm=19.1
CC1=C(C(=O)N2CCOCC2)CC(CC(=O)NCC2CCCCC2)C(=O)N1Cc1ccccc1 (centres undefined),.,-2.0,.,.,.,.,
CCOC(=O)c1sc(NC(=O)Nc2ccccc2)cc1C,-171.0,-7.3,5.1,-233.5,4.0,-138.8,
CC(=O)c1ccc(-c2ccc(C(=O)NC3CC(C)(C)NC(C)(C)C3)o2)cc1,-12.6,7.3,0.3,8.3,1.0,.,
COc1cc(/C=C/C(=O)c2ccc([N+](=O)[O-])o2)ccc1O,70.8*,-5.1,94.5*,-44.4,-6.2,47.5*,UPR CHOP confirm=-6.2
CC(C)(C)c1ccc(Oc2ccc(NC(=O)c3ccco3)cn2)cc1,53.0*,-23.8,42.6*,-143.3,10.8,39.8,UPR CHOP confirm=-2.1
COc1ccc(N=Nc2ccc(O)c3ncccc23)cc1,74.0*,-7.1,153.0*,-121.8,10.6,-14.1,UPR CHOP confirm=148.2*
O=C(c1cccs1)N1CCc2ccccc21,-62.1,5.4,4.7,-26.2,3.7,.,
CC(C)(C)C(=O)Nc1ccc(C(=O)OC2CCCCC2)cc1,-189.0,-57.7,6.6,-301.2,3.2,-164.3,697 NFkB conf=-252.9
NC(=O)CC(NC(=O)Cc1ccc(Br)cc1)c1ccc(NC2CCCCCCC2)c([N+](=O)[O-])c1 (centres undefined),.,4.5,.,.,.,.,
c1ccc(CSC2=NNC(c3ccccn3)S2)cc1 (centres undefined),71.0*,-2.3,240.3*,-18.6,9.5,0.6,UPR CHOP confirm=312.8*
CC1CCc2nc(NC(=O)C3COc4ccccc4O3)sc2C1 (centres undefined),-88.9,-24.4,-6.1,-299.5,-9.4,.,697 NFkB conf=-333.6
CCN(CC)c1ccc(/C=C(\C#N)c2ccccn2)cc1,-11.6,-55.4,-4.6,-290.5,-4.2,.,697 NFkB conf=-428.2
SMILES,Jurkat NFkB inh,CRFBP-R2 block,UPR CHOP act,697 NFkB inh,XBP1 UPR activ,Jurkat NFkB conf,others
COc1ccc2[nH]c3c(c2c1)CCn1c-3nc2ccccc2c1=O,-181.0,2.6,1.7,-487.5,-3.1,-126.6,697 NFkB conf=-317.9
CC(=O)Oc1ccc(C(=O)Nc2cccnc2)cc1,6.0,13.9,3.7,-11.9,-1.4,.,
CC(C)(C)c1ccc(NC(=O)Nc2ccc(F)cc2)cc1,-170.0,-11.3,5.6,-255.0,1.9,-171.2,697 NFkB conf=-316.9
Cc1cccc(-n2ncc3c(NCc4cccnc4)ncnc32)c1,-52.2,-0.1,11.1,-110.7,5.0,.,
Oc1ccc2ccccc2c1N=Nc1ccccn1,62.0*,13.0,48.3*,-8.5,-4.1,52.1*,UPR CHOP confirm=37.2*
COc1ccc(-c2cc(-c3ccc(OC)c(OC)c3)n[nH]2)c(O)c1,-105.0,6.5,2.3,-58.6,6.7,.,
Cc1cc(=O)n2[nH]c(-c3ccc(F)cc3)cc2n1,-4.4,10.7,2.5,-0.2,-1.0,.,
Cc1ccc(Nc2nc3ccccc3s2)cc1,-152.6,-26.5,6.8,-287.6,4.6,-123.6,697 NFkB conf=-265.4
CCN(CC(=O)Nc1ccccc1C(F)(F)F)C(=O)c1ccc(N2C(=O)CCC2=O)cc1,1.8,6.2,1.3,-21.5,-0.7,.,
COc1ccc2c(c1)c1c(c(=O)n(-c3ccc(C)cc3)c(=O)n1CC(=O)NCC1CCCO1)n2C (centres undefined),.,4.2,.,.,.,.,
NC(=O)C1CCN(C(=O)COc2ccc3ccc(=O)oc3c2)CC1,17.1,-5.3,0.2,7.4,-1.6,.,
Cc1cc(C(=O)Cn2nnc3ccccc3c2=O)c(C)n1Cc1cccs1,-104.0,-16.4,1.2,-341.1,-3.4,.,697 NFkB conf=-234.1
C=CC(=O)Nc1ccc(Nc2nc(NC3CCC(N(C)C)CC3)nc3c2ncn3C(C)C)cc1 (centres undefined),100.3*,0.9,-2.1,97.1*,-4.4,96.8*,697 NFkB conf=80.5*
CC(C)Cn1c(SC(C)C(=O)NCC2CCCO2)nc2ccc(Cl)cc2c1=O (centres undefined),-2.7,-3.6,0.7,6.7,-1.8,.,
COc1ccccc1C(=O)N(CCC1CCCN1C)c1nc2ccccc2s1 (centres undefined),-216.1,-17.2,-2.1,-315.7,-4.2,38.3,697 NFkB conf=-288.3
C/C(=N\NC(=O)C(C)Oc1ccc([N+](=O)[O-])cc1)c1ccccn1 (centres undefined),61.0*,55.4*,67.4*,-14.0,7.2,12.8,UPR CHOP confirm=42.2*
Cn1c(=N)n(CC(=O)c2ccc(Br)cc2)c2ccccc21,-91.6,-9.1,2.4,-344.3,5.7,.,697 NFkB conf=-283.2
Oc1ccccc1Nc1nc(NCc2ccccc2)c2ccccc2n1,3.3,-0.3,0.6,-22.9,6.8,.,
Cc1ccsc1C(=O)N(C)CC(=O)Nc1ccccc1Br,6.2,0.5,-2.1,-4.7,-0.6,.,
CCOc1ccc2nc3cc(NCc4ccc(OC)cc4)ccc3c(N)c2c1,100.1*,-1.6,71.4*,-28.7,4.4,14.6,UPR CHOP confirm=0.8

# High-throughput results from PubChem.
